Series [1] deals with Mus musculus. The series is described as follows: Anti-depression activity in mouse assessed as inhibition of oxytocin-induced scratching at 30 mg/kg, po administered before oxytocin stimulation and measured after 1 hr.
Series [2] in a line: in vitro. As to conditions: Wistar, rat.
A short description of series [3]: in vitro. Conditions: NMRI, mouse.
Series [4] is described as follows: in vitro. As to conditions: human.
In series [5] the target is T1, Vasopressin V2 receptor (Homo sapiens, UniProt P30518). The series is described as follows: Displacement of [3H]AVP from human V2a receptor expressed in 1132N1 cells assessed as dissociation constant by radioligand binding assay.
T1 sequence (P30518 whole entry): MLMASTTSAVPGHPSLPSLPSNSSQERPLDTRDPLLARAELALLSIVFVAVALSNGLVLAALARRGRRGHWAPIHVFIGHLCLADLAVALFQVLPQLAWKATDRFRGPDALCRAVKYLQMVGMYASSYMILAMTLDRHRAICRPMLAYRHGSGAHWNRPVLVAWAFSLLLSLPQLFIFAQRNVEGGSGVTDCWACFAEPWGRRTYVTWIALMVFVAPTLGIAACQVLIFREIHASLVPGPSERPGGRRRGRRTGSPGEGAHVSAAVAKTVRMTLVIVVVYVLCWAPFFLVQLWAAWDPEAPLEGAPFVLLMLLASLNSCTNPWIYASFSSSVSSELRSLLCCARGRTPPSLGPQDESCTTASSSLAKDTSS
In series [6] the target is T2, Vasopressin V1a receptor (Homo sapiens, UniProt P37288). In words: Inhibition of human V1a receptor expressed in human 1321N1 cells assessed as decrease in Arg8-vasopressin-stimulated calcium flux by fluorometric calcium assay. The format is functional, cell-based. In short, it runs like this: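 1321N1 cells expressing human V1a receptor stimulated with (Arg8)-vasopressin. Intracellular Ca2+ change measured. IC50 values averaged from at least three independent measurements.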
T2 sequence (P37288 whole entry): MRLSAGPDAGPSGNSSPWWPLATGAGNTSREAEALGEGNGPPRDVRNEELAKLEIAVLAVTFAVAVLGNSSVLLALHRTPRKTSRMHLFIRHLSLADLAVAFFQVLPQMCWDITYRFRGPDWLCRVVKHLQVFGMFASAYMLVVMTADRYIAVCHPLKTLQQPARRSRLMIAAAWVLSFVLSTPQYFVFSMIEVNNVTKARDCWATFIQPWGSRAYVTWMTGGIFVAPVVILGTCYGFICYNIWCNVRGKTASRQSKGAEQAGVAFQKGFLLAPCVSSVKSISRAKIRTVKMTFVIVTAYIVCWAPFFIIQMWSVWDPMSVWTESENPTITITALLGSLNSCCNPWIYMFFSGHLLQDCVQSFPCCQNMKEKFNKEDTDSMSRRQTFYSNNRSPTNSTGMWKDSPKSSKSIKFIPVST

The target of series [7] is T2, Vasopressin V1a receptor. The series is described as follows: Displacement of [3H]AVP from human V1a receptor expressed in […] cells assessed as dissociation constant by radioligand binding assay. The format is cell-based, 1321N1. The method, boiled down:
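Membranes from 1321N1 cells expressing human V1a or V2 receptor incubated with [3H]AVP and increasing test compound concentrations. Nonspecific binding defined with 2 µM arginine-vasopressin for both receptors. IC50 taken from sigmoidal fit of displacement curves, then converted to Ki by Cheng-Prusoff.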

Series [8] in a line: Apparent permeability across apical to basolateral side in vinblastine-treated human Caco-2 cells at 1 uM by HPLC-UV analysis. The format is ADME. In short, it runs like this:
(§1)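 Bidirectional transport across VB-Caco-2 monolayers with test compound at 1 or 10 µM. Apparent permeability A→B reported, with PDR from the two directions.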

A further series deals with P-glycoprotein. The series is described as follows: Efflux ratio of Apparent permeability across apical to basolateral side in vinblastine-treated human Caco-2 cells expressing P-glycoprotein at 1 uM by HPLC-UV analysis. Format: ADME. The method, boiled down: as §1
The target in series [9] is T1, Vasopressin V2 receptor. In words: Displacement of [3H]AVP from human […] receptor expressed in […] cells at 1 uM by radioligand binding assay relative to control. Conditions: 1321N1. Format: cell-based. In short, it runs like this:
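Membranes from 1321N1 cells expressing human V1a or V2 receptor incubated with [3H]AVP and single test concentration. Nonspecific binding defined with 2 µM arginine-vasopressin.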

The species named for series [10] is Mus musculus. In words: animal or person. As to conditions: ip, 1 h, read-out: INH.

The structures appear in SMILES notation.

For the compound `Clc1ccc2c(c1)CCCc1nnc([C@H]3CC[C@H](Oc4ccccn4)CC3)n1-2`, the inhibition in vivo at 30 mg/kg in the series with Mus musculus [1] is 94%. The microsomal CLint at 1 µM in “in vitro [2]” (liver microsomes) was 124 µL/min/mg; in “in vitro [3]” (liver microsomes) it was 94 µL/min/mg; in the series “in vitro [4]” (liver microsomes), 7 µL/min/mg. The Ki on Vasopressin V2 receptor [5] was determined as 560 nM; at Vasopressin V1a receptor [7], 0.8 nM. In addition, the IC50 at Vasopressin V1a receptor [6] amounted to 1 nM.
Take `CN1Cc2cc(Cl)ccc2-n2c(nnc2[C@H]2CC[C@H](Oc3ccccn3)CC2)C1` [BALOVAPTAN]: the apical-to-basolateral permeability (Papp A→B) at 1 µM in series [8] worked out at 43 ×10⁻⁶ cm/s. The inhibition in vivo at 30 mg/kg in the series with Mus musculus [1] was 80%. The microsomal CLint at 1 µM in the series “in vitro [2]” (microsomes) was found to be 22 µL/min/mg; in the series “in vitro [3]” (microsomes), 17 µL/min/mg; in the series “in vitro [4]” (microsomes) it was 0.5 µL/min/mg. Besides, the efflux ratio at 1 µM in the series with P-glycoprotein is 1.1. The concentration for half-maximal inhibition (IC50) at Vasopressin V1a receptor [6] came to 3 nM.
Consider `Cc1cc([C@H]2CC[C@H](c3nnc4n3-c3ccc(Cl)cc3CC4)CC2)no1`, for which the microsomal CLint at 1 µM in the series “in vitro [2]” (liver microsomes) was 13 µL/min/mg; in “in vitro [3]” (liver microsomes), 13 µL/min/mg; in “in vitro [4]” (liver microsomes), 0.3 µL/min/mg. The same compound returned an inhibition on Vasopressin V2 receptor [9] of 9%. For the same compound, the inhibition in vivo at 10 mg/kg in the series listed under Mus musculus [10] was found to be 45%. In addition, the IC50 on Vasopressin V1a receptor [6] turned out to be 100 nM. Further, the Ki at Vasopressin V1a receptor [7] came out at 13 nM.

The record behind these values is ChEMBL document CHEMBL4665717, “New V1a receptor antagonist. Part 2. Identification and optimization of triazolobenzazepines” (Bioorg Med Chem Lett, 2020).
